# Sampled rows, rich in hits. Any-hit rate of the full collection: about 1.2%.
# Tn7 DDE FP = inhibitors of Tn7 peptide binding to fibrin DD(E), primary screen, biochemical, fluorescence polarization, human fibrin, Tn7 probe. Fibrinogen beta chain (Homo sapiens), P02675. FP displacement of FITC-Tn7 peptide from fibrin DD(E); 0% = median of compound wells per plate. inhibition, % at 8.3 µM. 0.13% of 370,000 active;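 active means inhibition above the mean of compounds falling within the control limits plus 3 SD of them, cut at about 14% in these data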;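 further: 0% = plate median of compound wells and 100% = 10 µM Aha-Tn7 peptide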
# Target sequence (P02675 whole entry, looked up): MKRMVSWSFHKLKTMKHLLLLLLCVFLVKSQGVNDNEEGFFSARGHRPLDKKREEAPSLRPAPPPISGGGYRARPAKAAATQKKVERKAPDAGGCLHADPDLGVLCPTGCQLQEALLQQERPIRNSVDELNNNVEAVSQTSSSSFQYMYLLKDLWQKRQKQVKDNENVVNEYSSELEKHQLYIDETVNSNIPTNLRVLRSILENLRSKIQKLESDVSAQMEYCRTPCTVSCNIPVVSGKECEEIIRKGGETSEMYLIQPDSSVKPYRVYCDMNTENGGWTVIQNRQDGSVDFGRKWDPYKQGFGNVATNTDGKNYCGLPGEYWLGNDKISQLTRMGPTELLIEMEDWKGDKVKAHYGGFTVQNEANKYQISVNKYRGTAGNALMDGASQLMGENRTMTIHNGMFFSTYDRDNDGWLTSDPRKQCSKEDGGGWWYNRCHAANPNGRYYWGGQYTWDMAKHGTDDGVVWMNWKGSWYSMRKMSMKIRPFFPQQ
#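 Assay system: Fibrin-DD(E) protein isolated from polymerized human fibrin clots; read-out basis: percent inhibition; medium: Tris/NaCl/CaCl2 buffer, pH 7.8; signal: FP measurement; incubation: 10 min plus 3 h, room temperature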
# CRFBP-R2 agonist = agonists of CRF-BP/CRF-R2 complex, primary screen, cell-based, HEK293, calcium dye fluorescence, uHTS | CRF-binding protein / CRF receptor 2 complex (human) | activation, % at 13.2 µM | 0.46% of 350,000 active | calcium dye fluorescence (FLIPR); percent of saturating CRF peptide response;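 active means activation of at least 50%, plus an integration ratio under a set limit after plate pattern correction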;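 further: plate controls were neutral control wells without compound for no effect and CRF at EC100 for full effect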
# DDE Tn6 FP inh = inhibitors of Tn6 peptide binding to fibrin DD(E), primary screen, biochemical, fluorescence polarization, human fibrin, Tn6 probe. 0.21% of 370,000 active. Fibrinogen beta chain (Homo sapiens), P02675. inhibition, % at 8.3 µM. AID 720509, 2013. Fibrin DD(E) TRITC-Tn6 fluorescence polarization displacement;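 active means inhibition above a per-campaign cutoff: mean of compounds within control limits plus 3 SD, cut at about 15% in these data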;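 further: 0% = median of all compound wells on the plate and 100% = blocking peptide control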
# CRFR2-BP antag = antagonists of CRF-BP/CRF-R2 complex, primary screen, cell-based, HEK293, calcium dye fluorescence, uHTS | 0.59% of 350,000 active | AID 588475, 2011 | inhibition, % at 11.8 µM | CRF-induced calcium fluorescence;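 active means inhibition of the ligand-induced calcium signal above about 50% at the single tested concentration, limit read from the data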
# The depositor's hits bear a star; x = no result given.
SMILES,Tn7 DDE FP,CRFBP-R2 agonist,DDE Tn6 FP inh,CRFR2-BP antag
COc1ccc(N(CC(=O)NN=C2CCCC2)S(=O)(=O)c2ccccc2)cc1Cl,6,80*,1,-100
O=[N+]([O-])c1ccc(N/N=C/c2sc(N3CCOCC3)nc2-c2ccccc2)c(S(=O)(=O)Nc2ccc(Cl)cc2)c1,-11,83*,1,-55
CC1CCN(C(=O)C2CCN(S(=O)(=O)c3cccnc3)CC2)CC1,10,-2,2,75*
CC1=NN2C(=N)/C(=C\c3cc(C)n(-c4ccccc4)c3C)C(=O)N=C2S1,3,1,0,-26
Cc1ccc(Sc2ccc(S(=O)(=O)Nc3ccc(CC(=O)O)cc3)cc2)cc1C,-4,-3,1,2
Cc1c(C(=O)N2CCCC(C)(C(=O)NS(=O)(=O)C3CC3)C2)oc2ccccc12 (stereo not drawn),-1,x,-3,x
Cc1cccc(OCC(C)CN2CCC(C(O)(c3ccccc3)c3ccccc3)CC2)c1 (stereo not drawn),-3,x,0,x
O=C1CSC(c2nn(-c3ccccc3)cc2-c2cc3ccccc3oc2=O)N1Cc1ccco1 (stereo not drawn),1,4,-3,84*
O=C(NCCc1csc(-c2ccccc2)n1)c1c(F)cccc1Cl,0,-1,9,88*
COc1ccc(N2C(=O)c3cccc4c(N(C)CCO)ccc(c34)C2=O)cc1,-2,77*,-2,-57
COC(=O)CSc1nnc(-c2ccc(NS(=O)(=O)c3c(C(C)C)cc(C(C)C)cc3C(C)C)cc2)o1,8,x,-1,x
Cn1c(SCC(=O)N2CCCc3ccccc32)nc2cccnc21,-1,-4,-2,56*
Cc1[nH]n(-c2ccccc2)c(=O)c1/C=N/N1CCOCC1,2,2,9,7
COC(=O)C1CN(Cc2ccc(C)cc2)CCS(=O)(=O)N1Cc1cn(Cc2ccccc2)nn1 (stereo not drawn),-5,x,3,x
Cc1ccc2c(c1)C(C)CC(C)(C)N2C(=O)CN1CCN(C)CC1 (stereo not drawn),-4,-3,3,68*
O=C(N/C(=C/c1ccc(F)cc1)C(=O)N1CCOCC1)c1ccco1,0,-1,0,6
O=c1[nH]c2ccccc2c(O)c1O,-2,0,2,97*
CC(=O)Nc1cc(F)c2c(c1F)Cc1cc(F)ccc1-2,9,-2,-1,19
COc1ccc(N2C(=O)c3ccccc3C2=O)cc1,0,-2,1,24
O=C(Cn1ncc2c([nH]c3ccccc32)c1=O)NCCc1ccccc1,3,3,-1,4
C[C@H](CO)N1C[C@H](C)[C@@H](CN(C)S(=O)(=O)c2ccc(F)cc2)Oc2ccc(NC(=O)Nc3ccccc3)cc2C1=O,2,0,4,-1
Cc1ccc(Nc2ccc(C(=O)O)cc2N)cc1,8,-4,2,56*
Cc1ccc(S(=O)(=O)N2CCCCCC2)cc1[N+](=O)[O-],1,-1,-1,58*
Cc1ccc(/C=C2\SC(=S)N(Cc3ccccc3)C2=O)o1,-1,0,-4,-13
O=C(Nc1ccc(Cl)cc1)C1CCCN1S(=O)(=O)c1cccc2cccnc12 (stereo not drawn),2,x,-2,x
SMILES,Tn7 DDE FP,CRFBP-R2 agonist,DDE Tn6 FP inh,CRFR2-BP antag
O=c1[nH]c2c(s1)C=Nc1ccccc1N2,30*,42,7,-26
O=C1CCC2(CCC(c3ccccc3)CC2)N1CCCO (stereo not drawn),2,x,-2,x
COc1cccc(N=C(N)N=C(N)N)c1,0,-2,6,0
O=C(O)c1ccc(COc2ccccc2C=C2C(=O)c3ccccc3C2=O)cc1,-4,-1,-5,81*
CCOC(=O)C1=NN(C(=O)COc2ccccc2)C(O)(c2ccc(Cl)cc2)C1 (stereo not drawn),-5,0,3,-20
COC(=O)CN1C(c2ccc(Cl)cc2)=Nc2ccc(Cl)cc2C1c1ccccc1 (stereo not drawn),-3,-2,-7,65*
C[C@]12c3[nH]c4ccccc4c3CCN1C(=O)C(CC(=O)NCC13CC4CC(CC(C4)C1)C3)C[C@@H]2C(=O)N1CCOCC1 (stereo partly drawn),-1,55*,13,-48
COc1ccnc(CSC(N)=Nc2ccc(F)cc2)c1,-2,6,4,86*
CC(C)CN(C(=O)c1cc(Cl)nc2ccccc12)C1CCS(=O)(=O)C1 (stereo not drawn),-2,3,7,-9
C=CCOc1ccc(/C=C2\SC(=S)N(NS(=O)(=O)c3ccccc3)C2=O)cc1,5,1,-2,53*
Cn1c(=O)c2cc3c(nc2n(C)c1=O)CC(c1ccccc1)CC3=O (stereo not drawn),-4,-5,0,67*
O=C(C[C@H]1C[C@@H]2c3cc(NS(=O)(=O)c4ccccc4)ccc3O[C@@H]2[C@H](CO)O1)N1CCOCC1,7,0,3,52*
CC(=O)Nc1sc2c(c1-c1nc3ccccc3s1)CCN(C(C)C)C2,x,80*,x,-64
O=C(O)c1ccc(CNC(=S)Nc2ccccc2)cc1,-13,-1,-14,-5
CN(C(=O)c1ccc(S(=O)(=O)NC2CCCC2)cc1)C1CCCCC1,-1,51*,5,-75
CC(=O)Nc1ccc(Nc2nc(-c3cc4ccccc4oc3=O)cs2)cc1,3,-1,-7,0
COc1ccc(S(=O)(=O)N2CCN(CC(=O)NC(C)c3cccs3)CC2)cc1 (stereo not drawn),-2,0,-5,9
O=C(OCc1cn(Cc2ccccc2F)nn1)N1CCCC1,1,x,1,x
Cc1cc(S(=O)(=O)ON2C(=O)c3ccccc3C2=O)ccc1F,-3,2,-2,13
CC(C)c1[nH]nc2c1C(c1cccc(C(F)(F)F)c1)NC2=O (stereo not drawn),-4,x,2,x
O=C1c2ccccc2S(=O)(=O)c2cc(C(=O)N(c3ccccn3)c3ccccn3)ccc21,0,173*,-8,-58
CC(=O)CC[C@H]1CC[C@]2(CCCN(Cc3nccn3C)C2)O1,-6,x,-1,x
CCN(CC)C(=O)CSc1ncnc2c1nnn2-c1ccc(F)cc1,-3,-2,4,4
Cc1ccc(Cn2cc(CN(C(C)(C)C)S(=O)(=O)c3ccc(F)cc3Br)nn2)cc1,4,x,5,x
COC(=O)c1sc(NC(=S)NC(=O)c2ccccc2F)nc1C,-4,47,-6,-15
O=C(Cn1ncc2c([nH]c3ccccc32)c1=O)NCC1CCN(Cc2ccccc2F)CC1,1,0,7,70*
O=C(O)C1CC(=O)N(CCOc2ccccc2)C1 (stereo not drawn),-3,8,-4,63*

# Bioassay records deposited in PubChem BioAssay by several laboratories.
